Source: ChEMBL document CHEMBL5357066, “Development of Novel Membrane Disrupting Lipoguanidine Compounds Sensitizing Gram-Negative Bacteria to Antibiotics” (ACS Med Chem Lett, 2024)
Activity calls are given as the source filed them. The calls are words filed in the database; no cut-off is given here.

Tests used:
Pseudomonas aeruginosa [1] = experiment: Synergistic antibacterial activity against Pseudomonas aeruginosa NCTC 13437 assessed as bacterial growth inhibition incubated for overnight in presence of PBMN by microbroth dilution method relative to control; format: functional
Procedure, shortened: (§1)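 Adapted broth microdilution in TSB. The test compound was in a 2-fold dilution series, with PMBN added at a fixed 30 µg/mL. Bacteria at OD 0.02 were added, and plates were incubated overnight at 37 °C. Growth/no growth was read as for the MIC (<0.1 OD600).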

Pseudomonas aeruginosa [2] = experiment: Synergistic antibacterial activity against Pseudomonas aeruginosa PAO1 assessed as bacterial growth inhibition incubated for overnight in presence of […] by microbroth dilution method relative to control; format: functional
Procedure, shortened: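 Fixed-concentration combination MIC in TSB. The first agent was set in a two-fold dilution series (100 µL/well), then 50 µL/well of the second agent at a fixed concentration was added; PMBN was fixed at 30 µg/mL. Bacteria at OD 0.02 (50 µL) went into 150 µL of compounds, overnight at 37 °C. MIC was the lowest concentration without visible growth (<0.1 OD600).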

Acinetobacter baumannii [3] = experiment: Synergistic antibacterial activity against Acinetobacter baumannii ATCC 17978 assessed as bacterial growth inhibition incubated for overnight in presence of PBMN by microbroth dilution method relative to control; format: functional; procedure, shortened: as §1
Acinetobacter baumannii [4] = experiment: Synergistic antibacterial activity against Acinetobacter baumannii ATCC 17978 assessed as novobiocin MIC at <=0.25 times MIC incubated for overnight by microbroth dilution checkerboard assay; format: functional
Procedure, shortened: (§2)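 Checkerboard microdilution under MIC conditions (TSB, overnight, 37 °C). Two-fold series of each agent were combined on one plate before bacteria were added, and single-agent MICs were measured on the same plate. FIC = sum of combination MIC/alone MIC for each agent, taken from the most synergistic well. Three independent repeats, mean ± SD. ≤0.5 was taken as strong synergy and 0.5–<1 as weak.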

Cell membrane = experiment: Induction of outer membrane permeabilization in Acinetobacter baumannii AYE assessed as increase fluorescence intensity by measuring NPN uptake factor measured immediately for 2 hrs by fluorescence based analysis; format: subcellular
Procedure, shortened: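 NPN outer-membrane uptake. Overnight TSB cultures (37 °C, 200 rpm) were subcultured 1:20 for 2 h to mid-log, washed, and resuspended in 5 mM HEPES with 5 mM glucose, pH 7.2. Cells were mixed with assay buffer containing 10 µM NPN, then with compound, polymyxin B (positive control) or buffer. Fluorescence (ex 350, em 420 nm) was monitored immediately for 2 h.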

Acinetobacter baumannii [5] = experiment: Synergistic antibacterial activity against Acinetobacter baumannii AYE assessed as bacterial growth inhibition incubated for overnight in presence of PBMN by microbroth dilution method relative to control; format: functional; procedure, shortened: as §1
Acinetobacter baumannii [6] = experiment: Synergistic antibacterial activity against Acinetobacter baumannii ATCC 17978 assessed as fold change in novobiocin MIC at <=0.25 times MIC incubated for overnight by microbroth dilution checkerboard assay relative to novobiocin alone; format: functional; procedure, shortened: as §2
Klebsiella pneumoniae [7] = experiment: Synergistic antibacterial activity against Klebsiella pneumoniae NCTC 13368 assessed as bacterial growth inhibition incubated for overnight in presence of PBMN by microbroth dilution method relative to control; format: functional; procedure, shortened: as §1
Pseudomonas aeruginosa [8] = experiment: Synergistic antibacterial activity against Pseudomonas aeruginosa PAO1 assessed as novobiocin MIC at <=0.25 times MIC incubated for overnight by microbroth dilution checkerboard assay; format: functional
Procedure, shortened: (§3)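 Checkerboard microdilution in Tryptic Soy Broth, run like the MIC assay. Overnight TSB cultures were back-diluted to OD 0.01 and added 1:1 to the combined two-fold series of both agents, then incubated overnight at 37 °C. Growth/no-growth was called at <0.1 OD600. MICs alone were read on the same plates. FIC index came from the most synergistic well; three independent repeats, mean ± SD.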

Klebsiella pneumoniae [9] = experiment: Synergistic antibacterial activity against […] Klebsiella pneumoniae M6 assessed as novobiocin MIC at <=0.25 times MIC incubated for overnight by microbroth dilution checkerboard assay; format: functional
Procedure, shortened: (§4)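 Checkerboard run under the MIC conditions (TSB, overnight, 37 °C). Antibiotic and lipoguanidine 2-fold series were combined on one plate before bacteria were added. Growth/no-growth was scored as for the MIC (<0.1 OD600). Single-agent MICs were measured on the same plates. Three independent repeats were done.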

Pseudomonas aeruginosa [10] = experiment: Synergistic antibacterial activity against Pseudomonas aeruginosa NCTC 13437 assessed as fold change in novobiocin MIC at <=0.25 times MIC incubated for overnight by microbroth dilution checkerboard assay relative to novobiocin alone; format: functional; procedure, shortened: as §2
Klebsiella pneumoniae [11] = experiment: Synergistic antibacterial activity against Klebsiella pneumoniae NCTC 13368 assessed as fold change in novobiocin MIC at <=0.25 times MIC incubated for overnight by microbroth dilution checkerboard assay relative to novobiocin alone; format: functional; procedure, shortened: as §2
Klebsiella pneumoniae [12] = experiment: Synergistic antibacterial activity against […] Klebsiella pneumoniae NCTC 13368 assessed as novobiocin MIC at <=0.25 times MIC incubated for overnight by microbroth dilution checkerboard assay; format: functional; procedure, shortened: as §4
Pseudomonas aeruginosa [13] = experiment: Synergistic antibacterial activity against Pseudomonas aeruginosa PAO1 assessed as fold change in novobiocin MIC at <=0.25 times MIC incubated for overnight by microbroth dilution checkerboard assay relative to novobiocin alone; format: functional; procedure, shortened: as §3
Acinetobacter baumannii [14] = experiment: Synergistic antibacterial activity against Acinetobacter baumannii AYE assessed as fold change in novobiocin MIC at <=0.25 times MIC incubated for overnight by microbroth dilution checkerboard assay relative to novobiocin alone; format: functional; procedure, shortened: as §2
Acinetobacter baumannii [15] = experiment: Synergistic antibacterial activity against Acinetobacter baumannii AYE assessed as novobiocin MIC at <=0.25 times MIC incubated for overnight by microbroth dilution checkerboard assay; format: functional; procedure, shortened: as §2
Klebsiella pneumoniae [16] = experiment: Synergistic antibacterial activity against Klebsiella pneumoniae M6 assessed as fold change in novobiocin MIC at <=0.25 times MIC incubated for overnight by microbroth dilution checkerboard assay relative to novobiocin alone; format: functional; procedure, shortened: as §2
Escherichia coli [17] = experiment: Synergistic antibacterial activity against Escherichia coli NCTC 12923 assessed as novobiocin MIC at <=0.25 times MIC incubated for overnight by microbroth dilution checkerboard assay; format: functional; procedure, shortened: as §2
Escherichia coli [18] = experiment: Synergistic antibacterial activity against Escherichia coli NCTC 12923 assessed as bacterial growth inhibition incubated for overnight in presence of PBMN by microbroth dilution method relative to control; format: functional; procedure, shortened: as §1
Pseudomonas aeruginosa [19] = experiment: Synergistic antibacterial activity against Pseudomonas aeruginosa NCTC 13437 assessed as novobiocin MIC at <=0.25 times MIC incubated for overnight by microbroth dilution checkerboard assay; format: functional; procedure, shortened: as §3
Klebsiella pneumoniae [20] = experiment: Synergistic antibacterial activity against Klebsiella pneumoniae M6 assessed as bacterial growth inhibition incubated for overnight in presence of PBMN by microbroth dilution method relative to control; format: functional; procedure, shortened: as §1
Escherichia coli [21] = experiment: Potentiation of doxycycline induced antibacterial activity against Escherichia coli NCTC 12923; format: functional, organism-based
[22] = Hemolytic activity in human Red blood cells at 512 microg/ml measured after 1 hrs by absorbance based assay relative to control; format: toxicity, cell-based, Erythrocyte; conditions: red blood cells (erythrocytes), at 512 µg/mL, read-out: Activity
Procedure, shortened: (§5)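 Titrations in PBS were incubated with freshly collected human red blood cells for 1 h at 37 °C. Controls were 0.1% Triton-X-100 (full lysis) and PBS alone (no lysis). After centrifugation, supernatant OD550 was read. % haemolysis = (AP−AB)/(AC−AB)×100. Data are means and standard error of three biological replicates.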

Erythrocyte = experiment: Hemolytic activity in human Red blood cells at 512 microg/ml measured after 1 hrs by absorbance based assay; format: toxicity, cell-based; conditions: dose 512 µg/ml; procedure, shortened: as §5

## CCCCCCCCCCNC(=N)NCCCCN
Pseudomonas aeruginosa [1]
  inhibition (INH): <20%
Pseudomonas aeruginosa [2]
  inhibition (INH): <20%
Acinetobacter baumannii [3]
  inhibition (INH): <20%
Acinetobacter baumannii [4]
  MIC: 0.25 µg/mL
Cell membrane
  Activity: > 1
Acinetobacter baumannii [5]
  inhibition (INH): <20%
Acinetobacter baumannii [6]
  fold change (FC): >=4
Klebsiella pneumoniae [7]
  inhibition (INH): <20%
Pseudomonas aeruginosa [8]
  MIC: 2 µg/mL
Klebsiella pneumoniae [9]
  MIC: 4 µg/mL
Pseudomonas aeruginosa [10]
  fold change (FC): >=4
Klebsiella pneumoniae [11]
  fold change (FC): >=4
Klebsiella pneumoniae [12]
  MIC: 16 µg/mL
Pseudomonas aeruginosa [13]
  fold change (FC): >=4
Acinetobacter baumannii [14]
  fold change (FC): >=4
Acinetobacter baumannii [15]
  MIC: ≤ 0.125 µg/mL
Klebsiella pneumoniae [16]
  fold change (FC): >=4
Escherichia coli [17]
  MIC: 0.5 µg/mL
Escherichia coli [18]
  inhibition (INH): <20%
Pseudomonas aeruginosa [19]
  MIC: 8 µg/mL
Klebsiella pneumoniae [20]
  inhibition (INH): <20%
Escherichia coli [21]
  Activity: Active
[22]
  hemolysis at 1 h, 512 microg/ml: 8.2%

## CC/C=C\C/C=C\C/C=C\CCCCCCCCNC(=N)NCCCCN
Erythrocyte
  Activity: Toxic
Acinetobacter baumannii [4]
  MIC: ≤ 0.125 µg/mL
Acinetobacter baumannii [6]
  fold change (FC): >=4
Pseudomonas aeruginosa [8]
  MIC: > 128 µg/mL
Klebsiella pneumoniae [9]
  MIC: 8 µg/mL
Pseudomonas aeruginosa [10]
  fold change (FC): 0
Klebsiella pneumoniae [11]
  fold change (FC): 0
Klebsiella pneumoniae [12]
  MIC: > 128 µg/mL
Pseudomonas aeruginosa [13]
  fold change (FC): 0
Acinetobacter baumannii [14]
  fold change (FC): >=4
Acinetobacter baumannii [15]
  MIC: ≤ 0.125 µg/mL
Klebsiella pneumoniae [16]
  fold change (FC): >=4
Escherichia coli [17]
  MIC: 32 µg/mL
Pseudomonas aeruginosa [19]
  MIC: > 128 µg/mL

## CCCCCCCC/C=C\CCCCCCCCNC(=N)NCCCCNC(=N)N
Pseudomonas aeruginosa [1]
  inhibition (INH): <20%
Pseudomonas aeruginosa [2]
  inhibition (INH): <20%
Acinetobacter baumannii [3]
  inhibition (INH): <20%
Erythrocyte
  Activity: Toxic
Acinetobacter baumannii [4]
  MIC: ≤ 0.125 µg/mL
Acinetobacter baumannii [5]
  inhibition (INH): <20%
Acinetobacter baumannii [6]
  fold change (FC): >=4
Klebsiella pneumoniae [7]
  inhibition (INH): <20%
Pseudomonas aeruginosa [8]
  MIC: > 128 µg/mL
Klebsiella pneumoniae [9]
  MIC: 1 µg/mL
Pseudomonas aeruginosa [10]
  fold change (FC): 0
Klebsiella pneumoniae [11]
  fold change (FC): 0
Klebsiella pneumoniae [12]
  MIC: > 128 µg/mL
Pseudomonas aeruginosa [13]
  fold change (FC): 0
Acinetobacter baumannii [14]
  fold change (FC): 0
Acinetobacter baumannii [15]
  MIC: ≤ 0.125 µg/mL
Klebsiella pneumoniae [16]
  fold change (FC): >=4
Escherichia coli [17]
  MIC: 4 µg/mL
Escherichia coli [18]
  inhibition (INH): <20%
Pseudomonas aeruginosa [19]
  MIC: > 128 µg/mL
Klebsiella pneumoniae [20]
  inhibition (INH): <20%
